# Legend:
# [1] = Ratio of the IC50 value of Mazindol to that of the compound.; type: functional
# [2] = target: T1, Sodium-dependent serotonin transporter (Homo sapiens, UniProt P31645); assay: Inhibition of 5-HT uptake in HEK cells expressing human serotonin transporter (hSERT); type: functional, cell-based, HEK293
# In short: (§1)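 Scraped HEK293 cells expressing hSERT or hDAT in Krebs-HEPES, preincubated 10 min at 25 °C with test compound. Uptake started with [3H]serotonin or [3H]dopamine (20 nM final), stopped after 10 min by filtration on PEI-soaked GF/C filters.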
# [3] = target: T2, Sodium-dependent noradrenaline transporter (Homo sapiens, UniProt P23975); assay: Inhibition of NE uptake in HEK cells expressing human noradrenaline transporter (hNET); type: functional, cell-based, HEK293
# T2 sequence (P23975 whole entry): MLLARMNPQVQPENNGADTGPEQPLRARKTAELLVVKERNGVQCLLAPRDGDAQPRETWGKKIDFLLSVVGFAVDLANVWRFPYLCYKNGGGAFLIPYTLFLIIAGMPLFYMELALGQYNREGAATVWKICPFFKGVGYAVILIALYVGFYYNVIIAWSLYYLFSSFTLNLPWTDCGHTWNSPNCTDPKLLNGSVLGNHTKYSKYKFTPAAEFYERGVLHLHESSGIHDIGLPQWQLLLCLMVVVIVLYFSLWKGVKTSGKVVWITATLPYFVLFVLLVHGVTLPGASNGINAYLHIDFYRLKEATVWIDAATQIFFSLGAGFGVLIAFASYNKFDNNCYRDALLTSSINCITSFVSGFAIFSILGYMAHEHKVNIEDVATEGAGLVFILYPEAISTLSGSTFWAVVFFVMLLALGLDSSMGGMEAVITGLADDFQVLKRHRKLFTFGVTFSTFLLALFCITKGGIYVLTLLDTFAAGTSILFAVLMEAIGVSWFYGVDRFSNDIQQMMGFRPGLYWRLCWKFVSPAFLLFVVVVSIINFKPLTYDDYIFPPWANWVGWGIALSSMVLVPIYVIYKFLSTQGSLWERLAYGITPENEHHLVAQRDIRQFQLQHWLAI
# [4] = target: Sodium-dependent dopamine transporter (Rattus norvegicus) (UniProt P23977); assay: Ability to displace [3H]WIN-35428 from Dopamine Transporter of rat striatal membrane at a concentration of 10 E-6 M
# Sodium-dependent dopamine transporter (Rattus norvegicus), sequence (P23977 whole entry): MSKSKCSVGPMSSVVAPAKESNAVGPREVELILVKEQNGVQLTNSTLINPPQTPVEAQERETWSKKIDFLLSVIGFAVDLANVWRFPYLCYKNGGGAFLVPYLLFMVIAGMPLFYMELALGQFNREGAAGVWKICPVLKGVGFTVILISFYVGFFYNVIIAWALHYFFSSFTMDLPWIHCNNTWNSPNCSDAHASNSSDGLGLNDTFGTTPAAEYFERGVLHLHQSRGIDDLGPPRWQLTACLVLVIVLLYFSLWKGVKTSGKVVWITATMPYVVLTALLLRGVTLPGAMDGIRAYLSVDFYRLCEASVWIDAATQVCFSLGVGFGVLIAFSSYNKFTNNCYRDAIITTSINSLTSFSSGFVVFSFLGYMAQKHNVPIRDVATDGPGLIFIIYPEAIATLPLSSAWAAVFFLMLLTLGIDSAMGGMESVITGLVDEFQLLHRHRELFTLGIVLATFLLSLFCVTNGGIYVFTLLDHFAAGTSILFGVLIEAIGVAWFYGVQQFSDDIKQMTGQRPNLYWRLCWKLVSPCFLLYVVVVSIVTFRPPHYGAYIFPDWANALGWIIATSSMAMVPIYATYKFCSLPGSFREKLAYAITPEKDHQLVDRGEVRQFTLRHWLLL
# [5] = Discrimination ratio against DAT as ratio of IC50 to that of Ki uptake to DAT.; type: functional
# [6] = target: T2, Sodium-dependent noradrenaline transporter; assay: Displacement of [125I]RTI-55 from human Norepinephrine transporter expressed in HEK cells; type: cell-based, HEK293
# [7] = Discrimination ratio against SERT as ratio of IC50 to that of Ki uptake to SERT.; type: functional
# [8] = target: T1, Sodium-dependent serotonin transporter; assay: Displacement of [125I]- RTI-55 from Serotonin transporter expressed in HEK cells; type: cell-based, HEK293
# In short: (§2)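 Membranes from HEK293 cells expressing hDAT, hSERT or hNET (10–15 μg protein) preincubated 10 min with test compound in Krebs-HEPES pH 7.4. Two or three experiments in duplicate; IC50 converted to Ki by Cheng-Prusoff.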
# [9] = target: Monoamine transporters; serotonin & dopamine (Homo sapiens) (UniProt P31645+Q01959); assay: Selectivity ratio as ratio of IC50 value against SERT to that of DAT; type: protein assay
# Monoamine transporters; serotonin & dopamine (Homo sapiens), sequence (P31645 whole entry, looked up): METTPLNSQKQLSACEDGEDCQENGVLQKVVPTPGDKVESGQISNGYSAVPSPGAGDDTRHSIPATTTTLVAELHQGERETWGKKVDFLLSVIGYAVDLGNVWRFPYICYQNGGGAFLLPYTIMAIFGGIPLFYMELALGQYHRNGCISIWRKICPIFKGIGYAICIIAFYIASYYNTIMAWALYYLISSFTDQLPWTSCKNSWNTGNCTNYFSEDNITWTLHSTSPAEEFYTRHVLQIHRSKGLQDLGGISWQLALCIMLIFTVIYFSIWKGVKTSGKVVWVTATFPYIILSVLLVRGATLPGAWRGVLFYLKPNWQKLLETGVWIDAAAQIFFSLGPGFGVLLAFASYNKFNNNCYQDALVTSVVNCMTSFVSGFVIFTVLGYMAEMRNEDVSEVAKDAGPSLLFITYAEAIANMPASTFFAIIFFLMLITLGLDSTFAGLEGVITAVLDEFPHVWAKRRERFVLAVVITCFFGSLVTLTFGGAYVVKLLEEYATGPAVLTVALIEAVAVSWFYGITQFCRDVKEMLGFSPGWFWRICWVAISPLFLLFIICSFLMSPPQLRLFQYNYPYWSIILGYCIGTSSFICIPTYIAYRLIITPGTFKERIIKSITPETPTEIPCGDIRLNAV
# Monoamine transporters; serotonin & dopamine (Homo sapiens), sequence (Q01959 whole entry, looked up): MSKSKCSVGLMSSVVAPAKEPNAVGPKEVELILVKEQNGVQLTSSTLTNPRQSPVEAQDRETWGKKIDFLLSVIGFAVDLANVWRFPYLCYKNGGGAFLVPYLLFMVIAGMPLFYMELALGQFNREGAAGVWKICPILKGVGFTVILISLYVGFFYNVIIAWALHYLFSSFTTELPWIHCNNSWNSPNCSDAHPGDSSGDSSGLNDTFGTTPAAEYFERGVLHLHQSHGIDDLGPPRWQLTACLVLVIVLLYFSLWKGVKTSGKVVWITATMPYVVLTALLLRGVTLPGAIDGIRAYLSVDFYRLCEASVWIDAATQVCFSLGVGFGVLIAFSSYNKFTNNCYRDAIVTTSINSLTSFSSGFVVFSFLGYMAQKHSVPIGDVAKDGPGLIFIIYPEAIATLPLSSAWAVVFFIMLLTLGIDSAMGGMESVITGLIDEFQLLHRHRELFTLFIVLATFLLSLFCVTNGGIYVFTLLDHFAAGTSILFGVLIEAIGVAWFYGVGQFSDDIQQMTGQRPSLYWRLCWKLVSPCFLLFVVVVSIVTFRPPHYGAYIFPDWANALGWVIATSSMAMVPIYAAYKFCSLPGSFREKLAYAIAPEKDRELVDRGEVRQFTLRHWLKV
# [10] = target: T3, Sodium-dependent dopamine transporter (Homo sapiens, UniProt Q01959); assay: Displacement of [125I]- RTI-55 from Dopamine transporter expressed in HEK cells; type: cell-based, HEK293; in short: as §2
# T3 sequence (Q01959 whole entry): as the sequence (Q01959 whole entry, looked up) above
# [11] = Discrimination ratio against NET as ratio of IC50 to that of Ki uptake to NET.; type: functional
# [12] = target: T3, Sodium-dependent dopamine transporter; assay: Inhibition of dopamine uptake in HEK cells expressing human dopamine transporter (hDAT); type: functional, cell-based, HEK293; in short: as §1
# [13] = target: Monoamine transporters; Norepinephrine & dopamine (Homo sapiens) (UniProt Q01959+P23975); assay: Selectivity ratio as ratio of IC50 value against NET to that of DAT; type: protein assay
# Monoamine transporters; Norepinephrine & dopamine (Homo sapiens), sequence (P23975 whole entry, looked up): as the sequence (P23975 whole entry) above
# Monoamine transporters; Norepinephrine & dopamine (Homo sapiens), sequence (Q01959 whole entry, looked up): as the sequence (Q01959 whole entry, looked up) above
# T1 sequence (P31645 whole entry): as the sequence (P31645 whole entry, looked up) above
smiles,measurement,setting,value
Cc1cc(C)c2c(c1)C1=NCCN1C2(O)c1ccc(Cl)cc1 (stereo unspecified),Ratio,[1],0.6
COCC1(c2ccc(Cl)cc2)c2ccccc2C2=NCCCN21 (stereo unspecified),Ratio,[1],< 0.002
OC1(c2ccc(Cl)cc2)c2ccccc2C2=NCCN21 (stereo unspecified) [MAZINDOL],IC50,[2],94 nM
same,IC50,[3],4.9 nM
COc1ccc(C2(O)c3ccccc3C3=NCCCN32)cc1OC (stereo unspecified),Ratio,[1],0.1
OC1(c2ccc3c(c2)OCO3)c2ccccc2C2=NCCN21 (stereo unspecified),Ratio,[1],0.4
OC1(c2ccc(-c3ccccc3)cc2)c2ccccc2C2=NCCN21 (stereo unspecified),Ratio,[1],< 0.002
same,inhibition,[4],14.1%
COC(=O)c1ccc(C2(O)c3ccccc3C3=NCCN32)cc1 (stereo unspecified),Ratio,[1],0.002
OC1(c2ccncc2)c2ccccc2C2=NCCN21 (stereo unspecified),Ratio,[1],0.1
OC1(c2ccc(Cl)cc2)c2cccc(-c3ccccc3)c2C2=NCCN21 (stereo unspecified),Ratio,[1],0.1
OC1(c2ccc(Cl)cc2)c2c(ccc3c2OCO3)C2=NCCN21 (stereo unspecified),Ratio,[1],0.1
OC1(c2ccc(Cl)cc2)c2cc(Cl)c(Cl)cc2C2=NCCN21 (stereo unspecified),Ratio,[5],5.7
same,Ki,[6],40 nM
same,Ratio,[7],0.3
same,Ki,[8],1350 nM
same,IC50,[2],444 nM
same,Ratio,[9],1280
same,IC50,[3],10 nM
same,Ratio,[1],0.6
same,Ki,[10],1.05 nM
same,Ratio,[11],0.3
same,IC50,[12],6 nM
same,Ratio,[13],38
C=CCOc1ccc(C2(O)c3ccccc3C3=NCCCN32)cc1 (stereo unspecified),Ratio,[1],0.1
COc1cccc2c1C1=NCCN1C2(O)c1ccc(Cl)cc1 (stereo unspecified),Ratio,[5],14.5
same,Ki,[6],6.8 nM
same,Ratio,[7],0.3
same,Ki,[8],870 nM
same,IC50,[2],280 nM
same,Ratio,[9],300
same,IC50,[3],4.7 nM
same,Ratio,[1],9
same,Ki,[10],2.9 nM
same,Ratio,[11],0.7
same,IC50,[12],42 nM
same,Ratio,[13],2.3
Cc1ccc(C2(O)c3ccccc3C3=NCCN32)cc1 (stereo unspecified),Ratio,[1],0.1
OC1(c2ccc(OCc3ccccc3)cc2)c2ccccc2C2=NCCCN21 (stereo unspecified),Ratio,[1],0.1
OC1(c2ccccc2)c2cc(Cl)ccc2C2=NCCN21 (stereo unspecified),Ratio,[1],0.1
COc1ccc(C2(O)c3ccccc3C3=NCCCN32)cc1 (stereo unspecified),Ratio,[5],0.8
same,Ki,[6],84 nM
same,Ratio,[7],1.7
same,Ki,[8],55.9 nM
same,IC50,[2],94 nM
same,Ratio,[9],1.5
same,IC50,[3],4.1 nM
same,Ratio,[1],3.2
same,Ki,[10],36.2 nM
same,Ratio,[11],0.05
same,IC50,[12],30.4 nM
same,Ratio,[13],2.3
COc1ccc2c(c1)C(O)(c1ccc(Cl)cc1)N1CCN=C21 (stereo unspecified),Ratio,[5],2.8
same,Ki,[6],23 nM
same,Ratio,[7],1.9
same,Ki,[8],1030 nM
same,IC50,[2],1960 nM
same,Ratio,[9],172
same,IC50,[3],1.46 nM
same,Ratio,[1],3.2
same,Ki,[10],6 nM
same,Ratio,[11],0.06
same,IC50,[12],16.7 nM
same,Ratio,[13],3.9
OC1(c2ccc(Cl)cc2)c2cccc(F)c2C2=NCCN21 (stereo unspecified),Ratio,[5],4
same,Ki,[6],0.9 nM
same,Ratio,[7],3.4
same,Ki,[8],38.1 nM
same,IC50,[2],129 nM
same,Ratio,[9],1.65
same,IC50,[3],5 nM
same,Ratio,[1],3.5
same,Ki,[10],23.1 nM
same,Ratio,[11],5.6
same,IC50,[12],91 nM
same,Ratio,[13],0.04

# Source: ChEMBL document CHEMBL1135775 (J Med Chem, 2002)
